Source: ChEMBL document CHEMBL1142577, “Asimitrin and 4-hydroxytrilobin, new bioactive annonaceous acetogenins from the seeds of Asimina triloba possessing a bis-tetrahydrofuran ring” (J Nat Prod, 2005)
Values after ≈ are worked out from the molar mass of the structure shown.

Experiments:
MCF7 = assay: Cytotoxicity against human MCF7 cells after 7 days by MTT assay; type: functional; conditions: MCF7, 168 h, read-out: ED50 (the source's name)
Outline: (§1)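 Seven-day in vitro MTT cytotoxicity test on human tumour lines, run with adriamycin as positive control under standard protocols. Cell line origins: A-549 lung carcinoma, MCF-7 breast carcinoma, HT-29 colon adenocarcinoma, A-498 kidney carcinoma, PC-3 prostate adenocarcinoma, MIA PaCa-2 pancreatic carcinoma.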

PC-3 = assay: Cytotoxicity against human PC-3 cells after 7 days by MTT assay; type: functional; outline: as §1
Artemia = assay: Toxicity in brine shrimp; type: organism-based; conditions: in vivo
Outline: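 Brine shrimp lethality test (BST) on brine shrimp larvae, run routinely on extracts, fractions and isolated compounds, with lethality as the read-out.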

HT-29 = assay: Cytotoxicity against human HT-29 cells after 7 days by MTT assay; type: functional; outline: as §1
MIA PaCa-2 = assay: Cytotoxicity against human MIA PaCa2 cells after 7 days by MTT assay; type: functional; outline: as §1
A549 = assay: Cytotoxicity against human A549 cells after 7 days by MTT assay; type: functional; conditions: A549, 168 h, read-out: ED50 (the source's name); outline: as §1
A498 = assay: Cytotoxicity against human A-498 cells after 7 days by MTT assay; type: functional; conditions: A498, 168 h, read-out: ED50 (the source's name); outline: as §1

Structure (SMILES): CCCCCCCCCC[C@@H](O)[C@H]1CC[C@@H]([C@H]2CC[C@H]([C@H](O)CCCCC(O)CCCCC[C@@H](O)CC3=C[C@H](C)OC3=O)O2)O1 (stereo not given in full)
- EC50 (MCF7): 3.79 µg/mL (≈ 5.93 µM)
- ED50 (PC-3): 2.01 ×10⁻⁴ ug/ml
- LC50 (Artemia): 7 ×10⁻² ug/ml
- ED50 (HT-29): 1.54 ×10⁻⁶ ug/ml
- ED50 (MIA PaCa-2): 2.01 ×10⁻⁴ ug/ml
- EC50 (A549): 1.54 µg/mL (≈ 2.41 µM)
- EC50 (A498): 0.0362 µg/mL (≈ 0.0567 µM)

Structure (SMILES): CCCCCCCCCC[C@@H](O)[C@H]1CC[C@H]([C@H]2C[C@@H](O)[C@H]([C@H](O)CCCCCCCCCC[C@@H](O)CC3=C[C@H](C)OC3=O)O2)O1 [ASIMITRIN]
- EC50 (MCF7): 2.12 µg/mL (≈ 3.32 µM)
- ED50 (PC-3): 1.72 ×10⁻⁶ ug/ml
- LC50 (Artemia): 2.07 ×10⁻² ug/ml
- ED50 (HT-29): 1.19 ×10⁻⁴ ug/ml
- ED50 (MIA PaCa-2): 2.11 ×10⁻⁴ ug/ml
- EC50 (A549): 1.19 µg/mL (≈ 1.86 µM)
- EC50 (A498): 0.75 µg/mL (≈ 1.17 µM)

Structure (SMILES): COc1cccc2c1C(=O)c1c(O)c3c(c(O)c1C2=O)C[C@@](O)(C(=O)CO)C[C@@H]3O[C@H]1C[C@H](N)[C@H](O)[C@H](C)O1 [DOXORUBICIN]
- EC50 (MCF7): 0.953 µg/mL (≈ 1.75 µM)
- EC50 (PC-3; Homo sapiens, PC-3, 168 h, read-out: ED50 (the source's name)): 0.0577 µg/mL (≈ 0.106 µM)
- EC50 (HT-29; Homo sapiens, HT-29, 168 h, read-out: ED50 (the source's name)): 0.0287 µg/mL (≈ 0.0528 µM)
- EC50 (MIA PaCa-2; Homo sapiens, MIA PaCa-2, 168 h, read-out: ED50 (the source's name)): 0.0061 µg/mL (≈ 0.0112 µM)
- EC50 (A549): 0.00622 µg/mL (≈ 0.0114 µM)
- EC50 (A498): 0.00286 µg/mL (≈ 0.00526 µM)
